Measured values taken from ChEMBL document CHEMBL1126707, “Tetrapeptide tachykinin antagonists: synthesis and modulation of the physicochemical and pharmacological properties of a new series of partially cyclic analogs” (J Med Chem, 1993).
Values after ≈ are worked out from the molar mass of the structure shown. Peptide text beside a SMILES is read from it.

How the values were obtained:
Neuromedin-K receptor = molecular target: T1, Neuromedin-K receptor (Rattus norvegicus, UniProt P16177); experiment: Tested for antagonist activity against NK-3 receptor in rat portal vein by using Neurokinin B as agonist; assay type: functional; settings: read-out: pA2 (converted)
T1 sequence (P16177 whole entry): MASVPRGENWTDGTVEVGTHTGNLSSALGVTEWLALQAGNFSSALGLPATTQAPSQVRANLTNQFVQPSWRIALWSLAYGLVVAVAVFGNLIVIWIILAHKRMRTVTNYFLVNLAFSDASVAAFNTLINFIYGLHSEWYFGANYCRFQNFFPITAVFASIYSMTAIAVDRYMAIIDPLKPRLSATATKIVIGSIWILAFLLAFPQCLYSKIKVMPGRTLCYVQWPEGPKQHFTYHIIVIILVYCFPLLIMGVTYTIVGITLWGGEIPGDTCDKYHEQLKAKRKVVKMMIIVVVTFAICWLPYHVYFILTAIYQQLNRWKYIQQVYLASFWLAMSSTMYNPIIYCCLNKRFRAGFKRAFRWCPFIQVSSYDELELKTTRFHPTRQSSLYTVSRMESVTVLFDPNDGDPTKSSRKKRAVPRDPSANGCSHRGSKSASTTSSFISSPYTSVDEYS
In short: (§1)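 Isolated-organ contractile bioassays: SP on rabbit vena cava (NK-1), neurokinin A on rabbit pulmonary artery (NK-2), neurokinin B on rat portal vein (NK-3); antagonist apparent affinity expressed as pA2 by Schild plot.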

[1] = Solubility was evaluated; assay type: physicochemical
[2] = molecular target: Substance-P receptor (Oryctolagus cuniculus); experiment: Tested for antagonist activity against NK1 receptor in rabbit vena cava by using substance P (SP) as agonist; settings: read-out: pA2 (converted)
Substance-K receptor [3] = molecular target: T2, Substance-K receptor (Oryctolagus cuniculus, UniProt P79218); experiment: Tested for antagonist activity against NK-2 receptor in rabbit pulmonary artery by using Neurokinin A as agonist; assay type: functional; settings: read-out: pA2 (converted); in short: as §1
T2 sequence (P79218 whole entry): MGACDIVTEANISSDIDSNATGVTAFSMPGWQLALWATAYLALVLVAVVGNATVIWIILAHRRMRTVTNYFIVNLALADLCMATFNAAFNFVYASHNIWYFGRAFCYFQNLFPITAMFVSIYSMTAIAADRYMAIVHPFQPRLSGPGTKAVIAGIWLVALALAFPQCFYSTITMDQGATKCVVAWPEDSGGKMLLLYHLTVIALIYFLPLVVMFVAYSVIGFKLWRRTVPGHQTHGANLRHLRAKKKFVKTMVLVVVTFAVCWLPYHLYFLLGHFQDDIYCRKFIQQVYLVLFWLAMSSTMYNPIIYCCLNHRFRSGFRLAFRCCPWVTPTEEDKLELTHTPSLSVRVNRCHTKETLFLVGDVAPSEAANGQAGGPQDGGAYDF

Substance-K receptor [4] = molecular target: T3, Substance-K receptor (Homo sapiens, UniProt P21452); experiment: Tested for binding affinity against human NK-2 receptor
T3 sequence (P21452 whole entry): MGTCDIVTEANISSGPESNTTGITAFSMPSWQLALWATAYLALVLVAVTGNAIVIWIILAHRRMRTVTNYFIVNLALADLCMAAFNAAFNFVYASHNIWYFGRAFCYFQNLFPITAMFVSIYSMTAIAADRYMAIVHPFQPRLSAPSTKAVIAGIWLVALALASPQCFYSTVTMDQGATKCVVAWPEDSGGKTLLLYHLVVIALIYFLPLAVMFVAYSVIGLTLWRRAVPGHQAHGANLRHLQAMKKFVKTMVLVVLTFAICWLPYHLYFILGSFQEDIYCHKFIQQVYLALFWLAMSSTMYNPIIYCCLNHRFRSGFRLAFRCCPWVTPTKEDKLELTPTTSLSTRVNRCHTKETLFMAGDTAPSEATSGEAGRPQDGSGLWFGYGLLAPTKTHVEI

Mus musculus [5] = experiment: Tested for antinociceptive activity against mouse hotplate test for 10 min after intravenous injection at 0.5 […] (P*<0.05); assay type: functional
Mus musculus [6] = experiment: Tested for antinociceptive activity against mouse hotplate test for 60 min after oral administration of 40 mg/kg (P*<0.05); assay type: functional
In short: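 Male CD1 mice (25-30 g) on a 55 ± 0.2 °C plate; forepaw-licking latency measured 60 min after oral 40 mg/kg given in water (soluble) or 0.2% hydroxypropylcellulose (insoluble); % increase of reaction time versus vehicle controls; groups of 12 animals; Dunnett t-test.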

Substance-P receptor [7] = molecular target: Substance-P receptor (Rattus norvegicus, UniProt P14600); experiment: Tested for binding affinity against rat NK-1 receptor
Substance-K receptor [8] = molecular target: T4, Substance-K receptor (Rattus norvegicus, UniProt P16610); experiment: Tested for binding affinity against rat NK-2 receptor
T4 sequence (P16610 whole entry): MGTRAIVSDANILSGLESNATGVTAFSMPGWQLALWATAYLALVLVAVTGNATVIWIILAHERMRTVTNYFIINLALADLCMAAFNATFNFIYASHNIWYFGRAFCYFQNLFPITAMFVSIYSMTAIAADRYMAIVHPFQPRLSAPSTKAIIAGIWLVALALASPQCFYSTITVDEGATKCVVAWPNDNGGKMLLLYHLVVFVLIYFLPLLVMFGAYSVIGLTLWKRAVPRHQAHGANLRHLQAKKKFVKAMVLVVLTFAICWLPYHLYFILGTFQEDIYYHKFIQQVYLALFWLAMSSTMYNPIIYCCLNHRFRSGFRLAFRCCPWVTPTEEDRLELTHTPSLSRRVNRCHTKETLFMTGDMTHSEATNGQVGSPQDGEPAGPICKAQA

Substance-P receptor [9] = molecular target: Substance-P receptor (Homo sapiens, UniProt P25103); experiment: Tested for binding affinity against human NK-1 receptor
Rattus norvegicus [10] = species on record: Rattus norvegicus; experiment: Tested for its ability to promote degranulation of rat peritoneal mast cells at 0.1 mM or lower; No degranulation; assay type: functional, cell-based
In short: (§2)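 Peritoneal mast cells lavaged from male Sprague-Dawley rats (350-400 g), buffer pH 6.8, 2 × 10^4 cells/mL, preincubated 10 min at 37 °C, then exposed to compound (10^-7 to 10^-4 M, in water or DMSO) 10 min at 37 °C; iced, centrifuged; histamine in supernatant and pellet measured fluorimetrically with o-phthalaldehyde, as % of total.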

Substance-K receptor [11] = molecular target: T4, Substance-K receptor; experiment: Tested for binding affinity against rat NK-2 receptor transfected on CHO cells using [125I]-His] NKA as radioligand; assay type: cell-based
Substance-K receptor [12] = molecular target: T3, Substance-K receptor; experiment: Tested for binding affinity against human NK-2 receptor transfected on CHO cells using [125I]-His] NKA as radioligand; assay type: cell-based
Mus musculus [13] = experiment: Tested for antinociceptive activity against mouse hotplate test for 10 min after intravenous injection at 0.5 […] (P*<0.01); assay type: functional
Rattus norvegicus [14] = species on record: Rattus norvegicus; experiment: Tested for its ability to promote degranulation of rat peritoneal mast cells; assay type: functional, cell-based; in short: as §2
Rattus norvegicus [15] = species on record: Rattus norvegicus; experiment: (§3) Binding affinity by displacement of tritiated substance P from its binding sites on membrane preparations from rat brain
Mus musculus [16] = species on record: Mus musculus; experiment: (§4) Binding affinity by displacement of tritiated substance P from its binding sites on membrane preparations from mouse brain
[17] = as §4; assay type: tissue-based
[18] = as §3; assay type: tissue-based

Substance-P receptor (Rattus norvegicus, UniProt P14600), sequence (P14600 whole entry): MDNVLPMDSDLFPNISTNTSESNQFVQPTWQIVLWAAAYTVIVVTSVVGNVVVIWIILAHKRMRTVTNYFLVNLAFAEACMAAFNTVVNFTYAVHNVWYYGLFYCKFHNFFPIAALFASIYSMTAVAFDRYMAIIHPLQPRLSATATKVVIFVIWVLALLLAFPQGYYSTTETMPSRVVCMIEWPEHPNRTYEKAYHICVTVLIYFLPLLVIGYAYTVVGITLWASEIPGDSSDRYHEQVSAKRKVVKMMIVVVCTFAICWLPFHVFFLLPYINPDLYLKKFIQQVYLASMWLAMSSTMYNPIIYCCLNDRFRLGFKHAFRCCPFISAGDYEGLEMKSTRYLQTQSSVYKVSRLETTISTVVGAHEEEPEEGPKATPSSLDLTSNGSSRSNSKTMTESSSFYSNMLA
Substance-P receptor (Homo sapiens, UniProt P25103), sequence (P25103 whole entry): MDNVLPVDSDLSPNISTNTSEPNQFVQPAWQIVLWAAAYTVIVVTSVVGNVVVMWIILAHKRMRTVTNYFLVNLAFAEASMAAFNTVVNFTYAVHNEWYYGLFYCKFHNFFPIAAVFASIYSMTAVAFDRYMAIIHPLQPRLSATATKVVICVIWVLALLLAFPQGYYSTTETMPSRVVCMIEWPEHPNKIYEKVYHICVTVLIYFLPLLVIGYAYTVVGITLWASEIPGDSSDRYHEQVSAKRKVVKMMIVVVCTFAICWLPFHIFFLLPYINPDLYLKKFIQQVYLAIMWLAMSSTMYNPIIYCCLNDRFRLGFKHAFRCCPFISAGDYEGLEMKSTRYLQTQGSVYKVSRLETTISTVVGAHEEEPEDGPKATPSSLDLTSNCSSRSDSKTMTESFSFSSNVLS

SMILES: CN(Cc1ccccc1)C(=O)[C@H](Cc1ccccc1)NC(=O)[C@@H](Cc1cn(C(=O)OCc2ccccc2)c2ccccc12)NC(=O)C[C@@H]1NC(=O)[C@@H]2C3CCC(CC3)N2C1=O
- Kb (Neuromedin-K receptor): 1.58 µM
- solubility [1]: < 10 µg/mL
- Kb [2]: 0.158 µM
- Kb (Substance-K receptor [3]): 1.26 µM

SMILES: COC(=O)n1cc(C[C@@H](NC(=O)C[C@@H]2NC(=O)[C@@H]3C4CCC(CC4)N3C2=O)C(=O)N[C@@H](Cc2ccccc2)C(=O)N(C)Cc2ccccc2)c2ccccc21
- Kb (Neuromedin-K receptor): 0.158 µM
- solubility [1]: < 10 µg/mL
- Kb [2]: 0.1 µM
- Kb (Substance-K receptor [3]): 15.8 µM

SMILES: CCCCCCCC(=O)n1cc(C[C@@H](NC(=O)C[C@@H]2NC(=O)[C@@H]3C4CCC(CC4)N3C2=O)C(=O)N[C@@H](Cc2ccccc2)C(=O)N(C)Cc2ccccc2)c2ccccc21
- Kb (Neuromedin-K receptor): 12.6 µM
- solubility [1]: < 10 µg/mL
- Kb [2]: 12.6 µM
- Kb (Substance-K receptor [3]): 15.8 µM

SMILES: CN(Cc1ccccc1)C(=O)[C@H](Cc1ccccc1)NC(=O)[C@@H](Cc1cn(C(=O)CCC(=O)O)c2ccccc12)NC(=O)C[C@@H]1NC(=O)[C@@H]2C3CCC(CC3)N2C1=O
- IC50 (Substance-K receptor [4]): 0.129 µM
- Kb (Neuromedin-K receptor): 12.6 µM
- solubility [1]: 45000 µg/mL (≈ 57000 µM)
- Increase (Mus musculus [5]): 42%
- Increase (Mus musculus [6]): 53%
- IC50 (Substance-P receptor [7]): 14.5 µM
- Kb [2]: 0.126 µM
- Kb (Substance-K receptor [3]): 15.8 µM
- IC50 (Substance-K receptor [8]): 0.388 µM
- IC50 (Substance-P receptor [9]): 0.085 µM

SMILES: CN(Cc1ccccc1)C(=O)[C@H](Cc1ccccc1)NC(=O)[C@@H](Cc1c[nH]c2ccccc12)NC(=O)C[C@@H]1NC(=O)[C@@H]2C3CCC(CC3)N2C1=O
- Kb (Neuromedin-K receptor): 1.58 µM
- solubility [1]: < 10 µg/mL
- IC50 (Rattus norvegicus [10]): Not Active
- Increase (Mus musculus [6]): 74%
- IC50 (Substance-K receptor [11]): 0.065 µM
- IC50 (Substance-K receptor [12]): 0.065 µM
- Kb (Substance-K receptor [3]): 2 µM
- Increase (Mus musculus [13]): 66%

SMILES: CN(Cc1ccccc1)C(=O)[C@H](Cc1ccccc1)NC(=O)[C@@H](Cc1cn(C=O)c2ccccc12)NC(=O)C[C@@H]1NC(=O)[C@@H]2C3CCC(CC3)N2C1=O
- Kb (Neuromedin-K receptor): 12.6 µM
- solubility [1]: < 10 µg/mL
- IC50 (Rattus norvegicus [10]): Not Active
- Increase (Mus musculus [5]): 51%
- Increase (Mus musculus [6]): 33%
- IC50 (Substance-K receptor [11]): 0.142 µM
- IC50 (Substance-K receptor [12]): 0.017 µM
- Kb (Substance-K receptor [3]): 12.6 µM

SMILES: CN(Cc1ccccc1)C(=O)[C@H](Cc1ccccc1)NC(=O)[C@@H](Cc1cn(C(=O)CCCCCCN)c2ccccc12)NC(=O)C[C@@H]1NC(=O)[C@@H]2C3CCC(CC3)N2C1=O
- IC50 (Rattus norvegicus [14]): 13 µM
- IC50 (Substance-K receptor [4]): 0.045 µM
- Kb (Neuromedin-K receptor): 2 µM
- solubility [1]: 43000 µg/mL (≈ 52700 µM)
- Increase (Mus musculus [5]): 54%
- Increase (Mus musculus [6]): 62%
- Kb (Substance-K receptor [3]): 20 µM
- IC50 (Substance-K receptor [8]): 0.188 µM

SMILES: CC(C)C[C@H](NC(=O)[C@H](CC(C)C)NC(=O)[C@@H](Cc1c[nH]c2ccccc12)NC(=O)[C@H](Cc1ccccc1)NC(=O)[C@@H](Cc1c[nH]c2ccccc12)NC(=O)[C@H](CCC(N)=O)NC(=O)[C@H](CCC(N)=O)NC(=O)[C@@H]1CCCN1C(=O)[C@H](CCCCN)NC(=O)[C@@H]1CCCN1C(=O)[C@H](N)CCCN=C(N)N)C(N)=O (HELM PEPTIDE1{[dR].P.K.P.Q.Q.[dW].F.[dW].L.L.[am]}$$$$V2.0)
- Ki (Rattus norvegicus [15]): 2.6 µM
- Kb (Neuromedin-K receptor): 0.631 µM
- Ki (Mus musculus [16]): 2.6 µM

SMILES: CC(=O)n1cc(C[C@@H](NC(=O)C[C@@H]2NC(=O)[C@@H]3C4CCC(CC4)N3C2=O)C(=O)N[C@@H](Cc2ccccc2)C(=O)N(C)Cc2ccccc2)c2ccccc21
- Kb (Neuromedin-K receptor): 0.1 µM
- solubility [1]: < 10 µg/mL
- Kb [2]: 0.0501 µM
- Kb (Substance-K receptor [3]): 0.126 µM

SMILES: CN(Cc1ccccc1)C(=O)[C@H](Cc1ccccc1)NC(=O)[C@@H](Cc1cn(C(=O)OC(C)(C)C)c2ccccc12)NC(=O)C[C@@H]1NC(=O)[C@@H]2C3CCC(CC3)N2C1=O
- Kb (Neuromedin-K receptor): 1.26 µM
- solubility [1]: < 10 µg/mL
- Kb [2]: 0.126 µM
- Kb (Substance-K receptor [3]): 12.6 µM

SMILES: CN(Cc1ccccc1)C(=O)[C@H](Cc1ccccc1)NC(=O)[C@@H](Cc1cn(C(=O)OCCCCCCN)c2ccccc12)NC(=O)C[C@@H]1NC(=O)[C@@H]2C3CCC(CC3)N2C1=O
- IC50 (Rattus norvegicus [14]): 13 µM
- IC50 (Substance-K receptor [4]): 0.046 µM
- Kb (Neuromedin-K receptor): 10 µM
- solubility [1]: 40000 µg/mL (≈ 48100 µM)
- Increase (Mus musculus [5]): 40%
- Increase (Mus musculus [6]): 62%
- IC50 (Substance-P receptor [7]): 3.14 µM
- Kb [2]: 0.0398 µM
- Kb (Substance-K receptor [3]): 10 µM
- IC50 (Substance-K receptor [8]): 0.244 µM
- IC50 (Substance-P receptor [9]): 0.034 µM

SMILES: CSCC[C@@H](NC(=O)[C@H](CC(C)C)NC(=O)CNC(=O)[C@H](Cc1ccccc1)NC(=O)[C@H](Cc1ccccc1)NC(=O)[C@H](CCC(N)=O)NC(=O)[C@H](CCC(N)=O)NC(=O)[C@@H]1CCCN1)C(N)=O
- Ki [17]: 0.75 µM
- Ki [18]: 0.75 µM
